Published values gathered from unrelated publications.
Matrix: plasma

| SMILES | host | route | dose | setting | AUC(0-inf) [ng·h/mL] |
| --- | --- | --- | --- | --- | --- |
| CO[C@H]1CC[C@H](N2C(=O)CNc3ncc(-c4ccc(C(C)(C)O)nc4)nc32)CC1 | human | oral | 60 mg | patients | 2070 |
| CCc1nc2c(C)cc(N3CCN(CC(=O)N4CC(O)C4)CC3)cn2c1N(C)c1nc(-c2ccc(F)cc2)c(C#N)s1 | human | oral | 300 mg | single dose, fed, healthy volunteers | 14900 |
| CC(C)(Sc1ccncc1-c1ccc(C#N)c2ccccc12)C(=O)O | male human | oral | 5 mg | single dose, fed, healthy volunteers | 92.8 |
| Cn1cc(-c2ccc(S(=O)(=O)[C@@H]3C[C@@H](C(=O)NC4(C#N)CC4)N(C(=O)C4(C(F)(F)F)CC4)C3)c(C(F)(F)F)c2)cn1 | human | oral | 100 mg | single dose, fasted, healthy volunteers | 10600 |
| CCOc1cc2ncc(C#N)c(Nc3ccc(OCc4ccccn4)c(Cl)c3)c2cc1NC(=O)/C=C/[C@H]1CCCN1C | human | oral | 80 mg | single dose | 386 |
| O=C(/C=C/c1cccc(S(=O)(=O)Nc2ccccc2)c1)NO | human | intravenous | 1900 mg/m² | patients | 72800 |
| CN(C)CCCNC(=O)/C(=C/CCCCC(=O)NO)COc1cccc2ccccc12 | human | intravenous | 312.5 mg/m² | single dose | 72600 |
| CC(C)(O)c1ccccc1-c1ccc2[nH]c(/C=C/c3ccc(C(F)(F)F)cc3)nc2c1 | male human | oral | 30 mg | single dose, fasted | 5690 |
| Nc1ccc(-c2nc([C@H]3CCc4cc(-c5cc(Cl)ccc5-n5cnnn5)cc(=O)n43)c(F)[nH]2)c(F)n1 | human | oral | 80 mg | single dose, fed | 15900 |
| COc1ccc([C@@H]2CN(C(=O)[C@@H](O)CO)C[C@@]2(C)[C@@H](C)O)cc1OC1CN(c2ccc(C)cn2)C1 | human | oral | 5 mg | single dose, healthy volunteers | 1850 |
| CCCOc1ccc([C@H]2CNC(=O)N2c2ccc3[nH]cnc3c2)cc1 | human | oral | 200 mg | fasted, healthy volunteers | 2110 |
| CC(C)[C@](O)(c1ccc2cc(OC(F)F)c(OC(F)F)cc2c1)c1c[nH]nn1 | female human | oral | 450 mg | single dose | 31100 |
| CCOc1ccc(Cc2cc([C@@H]3S[C@H](CO)[C@@H](O)[C@H](O)[C@H]3O)c(OC)cc2C)cc1 | male human | oral | 5 mg | single dose, fasted | 2010 |
| COc1ccc(-n2nc(C(N)=O)c3c2C(=O)N(c2ccc(N4CCCCC4=O)cc2)CC3)cc1 | male human | oral | 50 mg | single dose | 4740 |
| COc1ccc2[nH]c([S+]([O-])Cc3ncc(C)c(OC)c3C)nc2c1 (centres unmarked) | male human | oral | 100 µg | – | 2.46 |
| C[C@@]1(c2cc(NC(=O)c3ccc(C#N)cn3)ccc2F)C=CSC(N)=N1 | human | oral | 10 mg | single dose | 1040 |
| CS(=O)(=O)CCC#N | human | oral | 300 mg | single dose, fasted | 327000 |
| O=C(Nc1c(Cl)cncc1Cl)c1ccc(OC(F)F)c(OCC2CC2)c1 | human | oral | 0.5 mg | single dose, fasted | 65.1 |
| CC(C)n1cc(C#N)c2cc(-n3cc(C(=O)O)cn3)ccc21 | human | oral | 50 mg | single dose, fasted, healthy volunteers | 7120 |
| CCCCC[C@H](O)CC[C@@H]1[C@H]2Cc3cccc(OCC(=O)O)c3C[C@H]2C[C@H]1O | human | inhaled | 18 µg | single dose, healthy volunteers | 0.34 |
